Measurements published in PubChem BioAssay.
Activity calls are given as the source filed them.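 Rule for the calls, unless noted: active = compounds giving at least 50% inhibition in the cell-based MKP-3 phosphatase rescue imaging test; inactive = the rest.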

Tests used:
[1] = inhibitors of TNFa-induced NFkB p65 translocation, primary screen, imaging, HUVEC, MLSMR starter and 10KST1 sets (AID 438;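 active = inhibition above 20% together with a positive visual image hit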;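 note: compound added about 3h40 before a 20 min TNFalpha stimulation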;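 for inhibition: signal is the nuclear over cytoplasmic p65 intensity ratio per well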); settings: HUVEC TNFa-induced p65 nuclear translocation; cell count: measured here: nuclei count (cytotoxicity indicator), at 2.08 µM; inhibition: at 2 µM, stronger effect = higher value, 0% TNFa-plus-vehicle, 100% no-TNFa wells
[2] = endothelial E-selectin expression blockers – imaging, HUVEC, immunofluorescence, MLSMR starter and 10KST1 sets, primary screen (AID 487;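 active = visually confirmed hit in the image check and inhibition above 20%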;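 for inhibition: signal is fraction of cell area covered by stained E-selectin grains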;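 for nuclei count: 100% = median nuclei count of all wells on the same plate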); settings: HUVEC TNFalpha-induced E-selectin immunofluorescence imaging, at 2 µM; inhibition: stronger effect = higher value; nuclei count: measured here: cell number, toxicity
[3] = Primary imaging screen for DUSP6 inhibitors that restore phospho-Erk in transfected HeLa cells, chemical complementation (AID 609); settings: HeLa MKP-3 transfected, phospho-Erk imaging KS statistic, at 10 µM, cells stimulated with TPA for 15 min;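 for inhibition: phospho-Erk level distribution per well compared with pooled transfected vehicle control wells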
[4] = target: Dual specificity protein phosphatase 6 (Homo sapiens) (UniProt Q16828); assay: as above; settings: HeLa MKP-3 transfected, phospho-Erk imaging KS statistic; at 10 µM; stronger effect = higher value; cells stimulated with TPA for 15 min
[5] = target: Voltage-gated potassium channel subunit beta-2 (Rattus norvegicus) (UniProt P62483); assay: inhibitors of rat Kvbeta2 reductase activity – biochemical, NADPH fluorescence, primary screen (AID 622;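 active = fluorescence slope higher than the sample average by over 3 SD, cut at about -0.22 in these data, passing the limit was not always enough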;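 note: slope of raw intensity against log time taken from 70 to 1610 s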); settings: recombinant KvBeta, 4-cyanobenzaldehyde reduction, at 10 µM, stronger effect = higher value
[6] = target: Voltage-gated potassium channel subunit beta-2 (Rattus norvegicus) (UniProt P62483); assay: enhancers of rat Kvbeta2 NADPH turnover – biochemical, NADPH fluorescence, primary screen (AID 623;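 active = NADPH fluorescence slope more negative than the mean of all samples by about 3 SD, 99.7% confidence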;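 note: fluorescence intensity change per second fitted from 20 to 320 s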); settings: Recombinant KvBeta, NADPH fluorescence decrease slope, 10 min; at 10 µM; stronger effect = lower value
[7] = target: Alpha-2C adrenergic receptor (Homo sapiens) (UniProt P18825); assay: compounds altering alpha2C-coupled GIRK flux – cell-based, HEK293 alpha2C/GIRK1/2, thallium flux, primary screen (AID 624;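 active = fluorescence slope after compound addition differing from the mean of all screened samples at 99.7% confidence, in either direction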;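 note: slope of fluorescence ratio to pre-addition baseline per second over 15 to 24 s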); settings: thallium flux BTC fluorescence, at 10 µM, actives lie on both sides
[8] = inhibitors of larval lipid processing in zebrafish, primary screen, whole organism, PED6 fluorescence, gall bladder and intestine (AID 686;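 active = a full or partial loss of lipid-probe fluorescence in the fish gall bladder, intestine or both, judged by eye; inactive = no fluorescence loss, or compound toxic to the fish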;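 note: larvae 5 to 7 days old with five fish per well; signal comes from phospholipase A2 cleavage of quenched PED6 carried via bile; overnight exposure to compound and PED6 before scoring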); settings: Zebrafish larvae PED6 lipid processing, fluorescence scoring; screened at 20 µM (by protocol)
How it was run: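 System: live zebrafish larvae aged 5-7 days, whole organism; measure: graded gall bladder and intestinal fluorescence inhibition per well; incubation: overnight exposure; reagent: ingested quenched lipid PED6 at 100 nM; signal: By-eye fluorescence microscopy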

[9] = loss of swimming-algae plug formation – whole organism, Chlamydomonas reinhardtii, WT vs cilia-less mutant, absorbance, 96-well, primary screen (AID 463189;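 active = inhibition at or above 50% relative to wild type and mutant plate controls; inactive = inhibition below 50%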;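 note: 0% = wild type cc124 cells in DMSO and 100% = ciliumless bld1 mutant cells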); settings: Chlamydomonas reinhardtii gravitaxis, OD600 absorbance, 2 days; at 10 µM; stronger effect = higher value
[10] = measured here: cell density z-score
[11] = measured here: nuclear c-Myc green intensity z-score
[12] = measured here: nuclear pErk red intensity z-score, stronger effect = higher value

Sequence of Alpha-2C adrenergic receptor (Homo sapiens) (P18825 whole entry, looked up): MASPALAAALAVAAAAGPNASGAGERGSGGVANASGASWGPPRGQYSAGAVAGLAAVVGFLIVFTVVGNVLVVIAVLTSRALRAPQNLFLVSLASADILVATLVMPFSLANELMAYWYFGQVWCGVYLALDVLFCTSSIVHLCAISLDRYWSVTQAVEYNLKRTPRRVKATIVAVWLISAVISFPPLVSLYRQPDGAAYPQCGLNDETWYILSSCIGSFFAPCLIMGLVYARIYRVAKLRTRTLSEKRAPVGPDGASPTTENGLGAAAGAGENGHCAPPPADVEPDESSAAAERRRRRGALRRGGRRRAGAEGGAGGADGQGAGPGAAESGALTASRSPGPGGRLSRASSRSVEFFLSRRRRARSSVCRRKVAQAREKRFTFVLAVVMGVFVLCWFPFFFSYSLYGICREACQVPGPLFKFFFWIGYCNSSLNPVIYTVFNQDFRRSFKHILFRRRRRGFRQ
Sequence of Dual specificity protein phosphatase 6 (Homo sapiens) (Q16828 whole entry, looked up): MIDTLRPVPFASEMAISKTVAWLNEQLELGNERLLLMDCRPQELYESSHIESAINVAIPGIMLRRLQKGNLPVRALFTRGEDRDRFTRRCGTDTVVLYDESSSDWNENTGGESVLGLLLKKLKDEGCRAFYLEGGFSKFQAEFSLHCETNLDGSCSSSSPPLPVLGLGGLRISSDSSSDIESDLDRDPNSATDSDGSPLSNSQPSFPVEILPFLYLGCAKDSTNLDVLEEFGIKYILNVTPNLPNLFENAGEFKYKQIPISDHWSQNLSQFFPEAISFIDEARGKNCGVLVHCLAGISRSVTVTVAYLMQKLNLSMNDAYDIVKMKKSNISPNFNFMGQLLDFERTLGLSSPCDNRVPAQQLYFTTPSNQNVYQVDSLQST
Sequence of Voltage-gated potassium channel subunit beta-2 (Rattus norvegicus) (P62483 whole entry, looked up): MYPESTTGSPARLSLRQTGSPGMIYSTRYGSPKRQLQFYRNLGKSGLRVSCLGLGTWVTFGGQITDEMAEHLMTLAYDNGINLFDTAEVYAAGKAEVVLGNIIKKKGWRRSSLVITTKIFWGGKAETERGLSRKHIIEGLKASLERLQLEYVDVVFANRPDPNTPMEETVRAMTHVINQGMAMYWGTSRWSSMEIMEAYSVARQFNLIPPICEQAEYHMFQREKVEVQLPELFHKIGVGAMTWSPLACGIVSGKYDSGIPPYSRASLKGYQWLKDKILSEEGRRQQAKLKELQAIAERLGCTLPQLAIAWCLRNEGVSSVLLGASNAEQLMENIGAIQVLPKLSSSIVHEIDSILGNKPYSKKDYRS

Row | SMILES | cell count [1] | inhibition [1] | inhibition [2] | nuclei count [2] [%] | z-score [3, 10] | z-score [3, 11] | z-score [3, 12] | inhibition [4] | fluorescence slope [5] | NADPH fluorescence slope [6] | slope [7] | outcome [8] | inhibition [9]
1 | CC(=O)N1CCN(c2nc(CC(C)C)c3c(c2C#N)CCC3)CC1 | 524 | 0.5% (inactive) | -100% (inactive) | 145 | -0.27 | -0.142 | -0.203 | 5.26% (inactive) | -0.477 (inactive) | -4.8e-05 (inactive) | 0.00485 (inactive) | inactive | -18% (inactive)
2 | CC(C)C1=C2OC(N)=C(C#N)C(C#N)=C2C(C)CC1 (stereo unspecified) | 361 | -6.8% (inactive) | -144% (inactive) | 150 | 0.333 | 0.379 | 0.759 | 7.48% (inactive) | -0.391 (inactive) | -3.9e-05 (inactive) | 0.0063 (inactive) | inactive | 13% (inactive)
3 | Cc1ccc(-c2ccc(/C=N/c3ncn[nH]3)o2)cc1Cl | 555 | -7% (inactive) | 17.3% (inactive) | 119 | 1.47 | 1.26 | 0.207 | 4.72% (inactive) | -0.446 (inactive) | -1.9e-05 (inactive) | 0.00689 (inactive) | inactive | 0.03% (inactive)
4 | CC(C)Cc1nc(N2CCN(C(=O)C(C)C)CC2)c(C#N)c2c1CCC2 | 541 | 1% (inactive) | -148% (inactive) | 141 | -1.27 | 0.114 | 1.85 | -3.5% (inactive) | -0.499 (inactive) | -3.3e-05 (inactive) | 0.00462 (inactive) | inactive | 5.12% (inactive)
5 | CCOc1cccc(-c2nn3c(-c4ccco4)nnc3s2)c1 | 591 | -18.9% (inactive) | -310% (inactive) | 153 | -0.574 | -0.476 | -0.496 | -4.27% (inactive) | -0.409 (inactive) | -0.00014 (inactive) | 0.00461 (inactive) | inactive | 17.2% (inactive)
6 | Nc1[nH]nc2nc(NCc3ccccc3)c3c(c12)CCN(Cc1ccccc1)C3 | 638 | -12.3% (inactive) | 20% (inactive) | 190 | 1.59 | -1.42 | -0.833 | 15.1% (inactive) | -0.502 (inactive) | -6.3e-05 (inactive) | 0.00406 (inactive) | inactive | 6.13% (inactive)
7 | O=C(OCCN1CCOCC1)c1ccc(OCCN2CCOCC2)cc1 | 573 | -2.2% (inactive) | -54.5% (inactive) | 130 | -0.658 | 0.853 | 0.881 | 1.75% (inactive) | -0.555 (inactive) | -5.3e-05 (inactive) | 0.00568 (inactive) | inactive | 32.3% (inactive)
8 | CC(C)CN1C(=O)NC(NC(=O)c2cccnc2)(C(F)(F)F)C1=O (stereo unspecified) | 488 | -2.8% (inactive) | -106% (inactive) | 130 | 0.462 | -0.157 | -1.2 | 1.75% (inactive) | -0.505 (inactive) | -7.1e-06 (inactive) | 0.00612 (inactive) | inactive | -0.985% (inactive)
9 | Clc1ccc2nc(CSc3nc4ccccc4o3)cn2c1 | 405 | -12.3% (inactive) | -79.3% (inactive) | 99.4 | -0.399 | -0.856 | -1.36 | 11.9% (inactive) | -0.49 (inactive) | -0.000153 (inactive) | 0.00552 (inactive) | inactive | -14.7% (inactive)
10 | OCCN(CCO)c1ncnc2c1sc1nc(N3CCOCC3)c3c(c12)CCCC3 | 597 | -26.4% (inactive) | -62.2% (inactive) | 167 | 0.421 | -0.458 | -0.129 | 7.73% (inactive) | -0.275 (inactive) | 1.3e-05 (inactive) | 0.00534 (inactive) | inactive | -3.05% (inactive)
11 | Fc1ccc2[nH]c3c(N4CCN(Cc5ccc6c(c5)OCO6)CC4)ncnc3c2c1 | 523 | -4.5% (inactive) | -93.3% (inactive) | 169 | 0.499 | 0.133 | -0.391 | -1.12% (inactive) | -0.311 (inactive) | 3.2e-05 (inactive) | 0.00448 (inactive) | inactive; toxic | 58.4% (active)
12 | COc1cccc(/C=C2/CN(C)CC3=C2OC(N)=C(C#N)C3c2cccc(OC)c2)c1 (stereo unspecified) | 562 | -0.3% (inactive) | -91.1% (inactive) | 190 | 1.7 | -1.04 | -1.64 | -1.12% (inactive) | -0.289 (inactive) | 4.6e-07 (inactive) | 0.00546 (inactive) | inactive | 3.47% (inactive)
13 | Cc1ccc(C2C(C(=O)c3cc4ccccc4o3)=C(O)C(=O)N2CCCN(C)C)cc1 (stereo unspecified) | 445 | -4.5% (inactive) | -30.5% (inactive) | 161 | -0.136 | -1.28 | 0.773 | -2.91% (inactive) | -0.414 (inactive) | -4.9e-05 (inactive) | 0.00603 (inactive) | inactive | -1.22% (inactive)
14 | O=C1CCc2nc3ccccc3c(=O)n2N1 | 452 | -12.6% (inactive) | 21.9% (inactive) | 104 | -0.985 | 0.704 | -0.802 | 11.9% (inactive) | -0.488 (inactive) | -4.1e-05 (inactive) | 0.00483 (inactive) | inactive | 23.6% (inactive)
15 | CCOc1ccccc1N1CCN(c2nc3ccccc3nc2C(C#N)C(=O)OC(C)C)CC1 (stereo unspecified) | 451 | -7.4% (inactive) | -161% (inactive) | 148 | -1.19 | -0.0935 | 0.236 | -10.1% (inactive) | -0.399 (inactive) | -2.9e-05 (inactive) | 0.00483 (inactive) | inactive | 10.3% (inactive)
16 | COc1ccc(-c2nc3n(c2Br)CCC3)cc1 | 587 | -14.6% (inactive) | -22.2% (inactive) | 162 | 1.1 | 0.741 | -1.03 | 39% (inactive) | -0.503 (inactive) | -2.6e-05 (inactive) | 0.00527 (inactive) | inactive | 49.9% (inactive)
17 | Cc1ccc(-n2c(=O)c3c4c(sc3n3c(C)nnc23)COC(C(C)C)C4)cc1 (stereo unspecified) | 551 | -2.6% (inactive) | -1.3% (inactive) | 122 | 0.656 | -0.667 | -0.392 | 9.82% (inactive) | -0.411 (inactive) | 2.1e-05 (inactive) | 0.00541 (inactive) | inactive | 49.1% (inactive)
